# Hits are enriched below; roughly 2.9% of the tested compounds scored in any of these assays.
# GalR3 antagonist = antagonists of human GalR3; O60755; HEK293 GalR3-CNG cAMP membrane potential fluorescence; galR3 body fused to GalR1 C-terminus; inhibition, % at 3 µM; 360,000 compounds, 0.44% hits;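 active means inhibition above the screen-wide average plus 3 SD, cut at about 13% in these data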;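 further: forskolin and galanin both at EC90 stimulate the cells; cAMP rise reported by CNG channel membrane potential dye signal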
# Target sequence (O60755 1-299 limits assumed): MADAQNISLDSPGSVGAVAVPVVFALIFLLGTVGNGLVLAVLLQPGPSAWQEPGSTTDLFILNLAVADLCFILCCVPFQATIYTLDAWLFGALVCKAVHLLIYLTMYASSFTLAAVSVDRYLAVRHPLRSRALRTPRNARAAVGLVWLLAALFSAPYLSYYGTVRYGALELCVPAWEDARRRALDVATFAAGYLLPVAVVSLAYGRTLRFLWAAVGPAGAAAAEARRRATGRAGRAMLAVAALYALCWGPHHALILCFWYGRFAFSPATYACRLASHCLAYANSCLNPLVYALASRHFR
# MC4R ag barr = human MC4R agonism via beta-arrestin; AID 540308; P32245; activation, % at 8.9 µM; U2OS MC4R beta-arrestin complementation, luminescence; percent of melanotan II response, DMSO zero; 360,000 compounds, 0.98% hits;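 active means activation above a per-plate cutoff, the mean activation of sample wells on that plate plus 3 SD, cut at about 8% in these data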
# Target sequence (P32245 whole entry, looked up): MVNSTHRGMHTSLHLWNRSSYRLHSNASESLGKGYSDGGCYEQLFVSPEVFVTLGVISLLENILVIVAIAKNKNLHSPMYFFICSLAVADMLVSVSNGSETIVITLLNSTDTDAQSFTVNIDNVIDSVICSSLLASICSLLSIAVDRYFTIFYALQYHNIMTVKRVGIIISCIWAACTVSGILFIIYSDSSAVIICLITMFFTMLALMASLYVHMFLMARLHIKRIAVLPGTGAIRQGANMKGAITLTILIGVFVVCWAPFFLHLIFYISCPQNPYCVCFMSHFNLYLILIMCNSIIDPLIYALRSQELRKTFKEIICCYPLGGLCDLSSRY
# MC4R antagonist = blocks human MC4R cAMP signaling | P32245 | MC4R-expressing cells, MTII-stimulated cAMP, LANCE TR-FRET | inhibition, % at 6.5 µM | 360,000 compounds, 0.48% hits | AID 540295;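 active means inhibition above its plate's cutoff, the mean of tested wells on that plate plus 3 SD, cut at about 29% in these data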
#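 System: U2OS cells stably expressing human melanocortin 4 receptor (MC4R). Reagent: Melanotan II challenge after compound preincubation. Doses: 6.5 µM. Times: 30-min compound, 1-h challenge, 1-h detection, room temperature. Measured by: TR-FRET with Eu-cAMP and labeled anti-cAMP, 671 nm. Replicates: singlicate.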
# Calb FLC = affects C. albicans growth with fluconazole | C. albicans CaCi-2 + fluconazole, Alamar Blue growth, 48 h | growth inhibition, % (no concentration beside the values) | 300,000 compounds, 0.57% hits;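 active means growth inhibition above about 58% in most replicates, limit read from the data, passing the limit was not always enough; inconclusive means exactly half the replicates above a set limit; inactive means most replicates below a set limit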;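 further: all wells also contain fluconazole at 8 µg/ml as a sub-toxic cotreatment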
# TAG inh = inhibitors of triacylglycerol accumulation; H9c2 cells, Nile Red lipid (TAG) fluorescence; cells loaded with 200 µM oleic acid; inhibition, % at 12.5 µM; 230,000 compounds, 0.66% hits; AID 651582;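 active means pattern-corrected inhibition of lipid staining of at least 50% with the nuclear-stain viability signal not falling by more than 50%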
# Efflux pump inh = inhibitors of Candida antifungal efflux pumps expressed in yeast; S. cerevisiae Candida pump triplex, Nile Red efflux; inhibition, % at 10 µM; 330,000 compounds, 0.44% hits;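 active means plate passing quality check with inhibition over a set limit, or well fluorescence over plate mean plus 4 SD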;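 further: Nile Red retained in pooled yeast measured as flow cytometry median fluorescence; higher means more Nile Red kept so more efflux inhibition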
# A number is an active result; 0 = inactive; ? = inconclusive; - = no result given; ! = a repeat was not active.
SMILES,GalR3 antagonist,MC4R ag barr,MC4R antagonist,Calb FLC,TAG inh,Efflux pump inh
CCc1ccc(OCC(=O)NC(=S)Nc2ccc(S(=O)(=O)NC3CCCCC3)cc2)cc1,0,8.3,0,0,0,0
O=[N+]([O-])c1cccc(-c2n[nH]c(=S)n2-c2ccccc2)c1,-,-,-,0,-,0
CCCn1c(-c2cccc(F)c2)nc2c1c(=O)[nH]c(=O)n2Cc1ccccc1,0,0,0,0,-,0
Cc1ccc(C(=O)CC(=O)COc2ccc(Cl)cc2)cc1,0,0,0,113.7,0,0
O=C(O)c1ccccc1-c1ccc(/C=c2\sc3nc4cc(Br)cnc4n3c2=O)o1,-,0,0,0,-,0
Oc1ccc(/C=N/Nc2ccnc3cc(Cl)ccc23)cc1O,0,0,0,100,0,0
CCOC(=O)c1[nH]c(C)c(C(=O)N2CCc3ccccc32)c1C,0,0,0,0,55.6,0
O=c1c2ccccc2nnn1CCc1ccccc1,0,0,0,-,0,-
CCOC(=O)c1c(N)n(-c2ccc(N)cc2)c2nc3ccccc3nc12,0,0,0,0,0,0
CCOc1cccc(C(=O)NC2CCCCC2)c1,0,0,0,0,-,0
COc1ccccc1CN1C(=O)c2ccncc2C1=O,-,0,0,0,-,0
CC1(C(=O)Nc2ccc3ccccc3c2)CCC(=O)N1CCOc1ccccc1 (configuration not stated),0,-,-,-,-,-
COc1ccc(-c2c(-c3cc(OC)cc(OC)c3)sc3ccc(OC)cc23)cc1,0,0,0,-,0,0
Cc1cccc(C)c1-n1nnnc1SCSc1nnnn1-c1c(C)cccc1C,0,8.7,0,0,-,0
CN1CCN(C(c2ccc(C(F)(F)F)cc2)c2ccc3cccnc3c2O)CC1 (configuration not stated),0,-,-,97.4,-,0
Cc1cc(N2CCCC(C(=O)Nc3cccc(Cl)c3)C2)n2ncnc2n1 (configuration not stated),0,0,0,0,0,0
CCOc1cc(/C=C2\N=C(C)OC2=O)cc(Br)c1OCCc1ccccc1,0,0,0,0,-,0
COc1ccc(OC)c(Nc2nc(N)nc(CCl)n2)c1,0,9.2,0,0,0,0
COC(=O)c1c(C)[nH]c(C(=O)CC#N)c1C,0,0,0,0,0,0
CCOC(=O)c1c(C)[nH]c(C(=O)NNC(=O)c2ccccc2F)c1C,0,0,0,-,0,0
CCOc1cc(C(=O)NCc2ccccc2)ccc1OCC(=O)N1CCOCC1,0,0,0,97.9,0,0
COCCn1c(CCC(=O)O)ccc1-c1cccs1,0,0,0,0,0,0
C(=C\c1ccccc1)/CN1CCN(c2ncnc3c2oc2ccccc23)CC1,0,0,0,92.0,-,0
Cc1ccc(C(=O)c2ccccc2C(=O)O)cc1C,0,0,0,0,0,0
O=C(Cc1ccccc1)N/N=C/c1cc(Br)cc(Cl)c1O,0,0,0,114,-,0
SMILES,GalR3 antagonist,MC4R ag barr,MC4R antagonist,Calb FLC,TAG inh,Efflux pump inh
O=C(NNc1ccc(Cl)cc1)c1sccc1Cl,0,0,0,104.9,0,0
CC(=O)Nc1cc(-c2ccc(CO)cc2)cn2c(-c3ccc(F)c(Cl)c3)cnc12,0,9.1,0,-,0,-
COc1ccccc1-c1noc2c1C(=O)N(Cc1cn(Cc3ccccc3)nn1)CC2,0,-,-,-,-,-
O=C(COC(=O)c1ccco1)NNC(=O)c1ccc(Cl)cc1,0,0,0,-,0,0
Cc1ccc(NC(=O)Nc2ccc3c(c2)N(C)C(=O)CS3)nc1,0,9.4,0,0,-,0
Nc1ccccc1C(=O)NNC1=C(C(=O)C(F)(F)F)CCC1,0,0,0,0,0,0
Cc1cc(C)nc(N2CCCC(C(=O)Nc3cccc(Cl)c3)C2)n1 (configuration not stated),0,8.4,0,0,-,0
N/C(Cc1ccc(Cl)cc1Cl)=N\OC(=O)c1ccc(Br)o1,0,8.3,0,0,0,0
Cc1ccc(N=Nc2ccc(O)c(P(=O)(c3ccccc3)c3ccccc3)c2)cc1,0,0,0,0,0,0
O=[N+]([O-])c1c(Nc2ccccn2)cc(Cl)c2nonc12,0,0,0,0,0,11.1
O=C1/C(=C/Nc2cccc([N+](=O)[O-])c2)CCc2ccccc21,0,9.2,0,0,-,0
Cc1cccc(OCc2nnc(SCC(=O)Nc3ccc(C)c(C)c3)o2)c1,0,8.8,0,0,-,0
CC(CCc1ccccc1)NC(=O)CN1C(=O)NC2(CCCCC2C)C1=O (configuration not stated),0,0,0,-,0,0
CCCC(=O)NC(=S)Nc1ccc(S(=O)(=O)N2CCc3ccccc32)cc1,0,0,0,0,0,0
C=CS(=O)(=O)N(Cc1ccccc1Br)[C@H](CO)CC(C)C,0,0,0,-,0,-
O=C(Nc1ccccc1C(=O)Nc1ccccc1)c1cccs1,0,9.0,0,0,-,0
O=C1c2cccc3c([N+](=O)[O-])ccc(c23)C(=O)N1c1nccs1,0,0,0,0,-,1.2
CC(CN1CCCCC1)C(=O)NNC(=O)C12CC3CC(CC(C3)C1)C2 (configuration not stated),0,0,0,0,0,0
N#CC1=C(N)Oc2c(ccc3cccnc23)C1c1cccnc1 (configuration not stated),0,0,0,104.3,0,0
O=c1c(Cl)c(Cl)cnn1Cc1nnc(-c2ccc(Cl)cc2)o1,0,0,0,0,60.9,-
S=C(Nc1ccccc1)Nc1nc2ccccc2n1CCOc1ccccc1,0,0,0,94,0,0
O=C(COC(=O)/C=C/c1ccc([N+](=O)[O-])cc1)NCc1ccccc1,0,0,0,0,-,0
CC(C)(C)C1CCc2sc(C(=O)NNC(=O)CCl)cc2C1 (configuration not stated),0,19,0,0,0,-
COc1cc(NC(=O)COc2ccc(C)c(C)c2)ccc1NC(=O)c1ccco1,0,0,0,0,-,0
Oc1c(C(c2ccccc2Cl)N2CCCC2)ccc2cccnc12 (configuration not stated),0,0,0,105.2,62.4,0
COc1ccccc1NC(=O)NNC(=O)c1cc2ccccc2cc1O,0,0,0,86,0,0
